TAAR1 ag: human TAAR1 agonists, primary screen, Fluo-8 calcium fluorescence, CHO RD-HGA16 cells. Trace amine-associated receptor 1 (Homo sapiens), Q96RJ0. vehicle wells 0%, saturating PEA agonist 100%. activation, % at 3 µM. actives 0.99% (n = 360,000);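 active means activation above the mean activation of all test compounds in the run plus 3 SD, cut at about 38% in these data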
Target sequence (Q96RJ0 whole entry, looked up): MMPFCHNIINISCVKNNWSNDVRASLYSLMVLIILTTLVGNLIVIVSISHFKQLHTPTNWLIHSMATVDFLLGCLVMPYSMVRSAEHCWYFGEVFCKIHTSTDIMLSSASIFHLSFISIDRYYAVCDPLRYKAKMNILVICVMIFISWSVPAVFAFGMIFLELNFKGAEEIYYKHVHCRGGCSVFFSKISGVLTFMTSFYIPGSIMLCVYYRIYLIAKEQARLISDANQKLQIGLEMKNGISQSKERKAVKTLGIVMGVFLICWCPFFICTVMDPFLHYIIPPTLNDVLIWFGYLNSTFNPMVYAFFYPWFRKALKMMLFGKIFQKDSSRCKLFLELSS
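Test system: RD-HGA16 (CHO) cells co-expressing Gα16 and hTAAR1 / Benchmarks: DMSO vehicle as 0%, PEA at EC100 as 100% / Repeats: no replicates (n 1) / Measure: % activation from peak over basal fluorescence ratio, DMSO-to-PEA scaled / Timing: 17-24 h plating, Fluo-8 75 min 37 °C, 30 min RT / Technique: kinetic Fluo-8 calcium fluorescence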
TAAR1 antag: human TAAR1 antagonists, primary screen, Fluo-8 calcium fluorescence, CHO RD-HGA16 cells | AID 624466, 2012 | actives 1.5% (n = 360,000) | Trace amine-associated receptor 1 (Homo sapiens), Q96RJ0 | antagonist | inhibition, % at 3 µM;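 active means inhibition above a per-plate cutoff, the mean inhibition of test compounds on that plate plus 3 SD, cut at about 49% in these data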;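 further: 0% = DMSO plus EC80 beta-PEA response and 100% = DMSO alone without agonist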
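System: CHO RD-HGA16 cells bearing hTAAR1. Reagent: EC80 β-phenethylamine stimulus. Schedule: seeding 17-24 h prior, 75-min 37 °C, 30-min RT dye loading. Signal: Fluo-8 intracellular calcium dye fluorescence, real-time kinetic reads. Read-out: % inhibition from peak post-agonist over basal fluorescence ratio. Benchmarks: vehicle wells and EC80 agonist wells. Replicates: n of 1.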
OX1R antag-1: OX1R (HCRTR1) antagonists, primary screen, fluorescence, CHO/OX1R cells, Fluo-8 calcium, orexin A | actives 0.43% (n = 330,000) | inhibition, % at 5 µM | Orexin/Hypocretin receptor type 1 (Homo sapiens), O43613 | Fluo-8 calcium fluorescence | AID 434989, 2010;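 active means inhibition above its plate's threshold, mean inhibition of all tested compounds on the plate plus 3 SD, cut at about 37% in these data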;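 further: 0% = orexin A challenge wells and 100% = SB-334867-A antagonist wells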
CHO parental Ca: ATP-evoked calcium signal inhibitors, parental CHO, primary screen, counter-screen for OX1R antagonist project, cell-based, fluorescence, Fluo-8 calcium dye; parental CHO-K1, ATP-induced calcium, Fluo-8 fluorescence; inhibition, % at 5.6 µM; actives 0.63% (n = 330,000); AID 463079, 2010;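 active means inhibition above that plate's mean sample inhibition plus 3 SD, cut at about 26% in these data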;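 further: 0% = ATP-challenged DMSO wells and 100% = DMSO wells without ATP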
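Material: parental CHO cells / Compound: single nominal dose of 5.6 µM per compound / Signal: Fluo-8 fluorescence / Replicates: singlicate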
OX1R antag-2: antagonists of human orexin 1 receptor (OX1R) | OX1R-expressing cells, FRET antagonist read-out | inhibition, % at 6.6 µM | AID 485270, 2010 | actives 1.8% (n = 330,000); in the data active means inhibition mostly above about 38%, no sharp cut-off; inactive means mostly below about 40%;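 further: 0% = agonist challenge alone and 100% = reference antagonist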
GalR3 antagonist: GalR3 antagonists in HEK293 cells, primary screen, cell-based, fluorescence readout; actives 0.44% (n = 360,000); HEK293 GalR3-CNG cAMP membrane potential fluorescence; galR3 body fused to GalR1 C-terminus; inhibition, % at 3 µM; AID 651719, 2012;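 active means inhibition above the screen-wide average plus 3 SD, cut at about 13% in these data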;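 further: forskolin and galanin both at EC90 stimulate the cells; cAMP rise reported by CNG channel membrane potential dye signal; 0% = forskolin plus galanin with DMSO and 100% = forskolin alone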
Target sequence (O60755 1-299 limits assumed): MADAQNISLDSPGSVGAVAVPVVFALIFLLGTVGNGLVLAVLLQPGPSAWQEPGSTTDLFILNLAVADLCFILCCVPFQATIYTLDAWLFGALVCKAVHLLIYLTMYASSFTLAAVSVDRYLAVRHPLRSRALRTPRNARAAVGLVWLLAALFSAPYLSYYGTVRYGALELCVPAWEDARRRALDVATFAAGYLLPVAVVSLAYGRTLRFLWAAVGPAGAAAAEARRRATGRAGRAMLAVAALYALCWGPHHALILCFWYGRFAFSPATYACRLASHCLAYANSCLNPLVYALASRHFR
TAAR1 ag confirm: human TAAR1 agonists, retest of hits, confirmation, Fluo-8 calcium fluorescence, CHO RD-HGA16 cells; AID 651783, 2012; shares compounds with TAAR1 ag; actives 82% (n = 2,400); activation, % at 3 µM; scaled: DMSO 0%, maximal phenethylamine 100%;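 active means activation above a cutoff set at the run's mean compound activation plus 3 SD, cut at about 39% in these data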
Ga16 nonsel ag: nonselective calcium mobilization agonists, CHO-Ga16 cells, counter-screen for hTAAR1 agonist project, cell-based, fluorescence, CHO-Ga16 parental line | shares compounds with TAAR1 ag | Fluo-8 calcium fluorescence; normalized to maximal ATP response, DMSO zero | activation, % at 3 µM | actives 50% (n = 2,400);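 active means activation above the run cutoff, the mean activation over all tested wells plus 3 SD, cut at about 12% in these data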;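 further: 0% = DMSO wells and 100% = maximal ATP response on the peak over basal ratio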
TAAR1 desensitize: TAAR1 desensitization by agonist hits, confirmation, counter-screen for TAAR1 agonist project, cell-based, fluorescence, tachyphylaxis; CHO RD-HGA16 hTAAR1, Fluo-8 calcium, beta-PEA response inhibition; AID 651951, 2012; actives 46% (n = 2,400); shares compounds with TAAR1 ag; inhibition, % at 3 µM;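 active means inhibition above the run cutoff, the mean inhibition of all test compounds plus 3 SD, cut at about 49% in these data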;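 further: beta-PEA stimulus applied at its EC80; loss of beta-PEA calcium signal after compound pretreatment read as receptor desensitization; 0% = DMSO with beta-PEA at EC80 and 100% = DMSO alone without agonist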
Ga16 nonsel ant: inhibition of ATP-evoked calcium response in CHO-Ga16 cells, counter-screen for TAAR1 agonist project, cell-based, fluorescence; CHO-Ga16 ATP-induced calcium, Fluo-8 fluorescence; inhibition, % at 3 µM; AID 651952, 2012; actives 39% (n = 2,400); shares compounds with TAAR1 ag;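 active means inhibition above the plate's mean compound inhibition plus 3 SD, computed per plate, cut at about 22% in these data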;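 further: 0% = EC80 ATP with DMSO and 100% = DMSO wells without ATP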
The depositor's hits bear a star; x = no result shown; ! = repeats disagree. The list is not random: actives were taken first. Their share in the collection is about 4.3%.

SMILES	TAAR1 ag	TAAR1 antag	OX1R antag-1	CHO parental Ca	OX1R antag-2	GalR3 antagonist	TAAR1 ag confirm	Ga16 nonsel ag	TAAR1 desensitize	Ga16 nonsel ant
CC(C)Cn1c(SCC(=O)N2CCc3ccccc3C2)nc(O)cc1=O	x	x	-6	-3	12	-4	x	4	x	2
O=[N+]([O-])c1cccc(/C=N/Nc2nc(NCc3ccccc3)nc(N3CCOCC3)n2)c1O	67*	27	3	-6	38	-5	115*	112*	93*	85*
Cc1cc(Br)ccc1NC(=O)CNC(=O)CN1C(=O)NC2(CCCCCC2)C1=O	5	-7	-12	-23	38	-5	x	x	x	x
O=C(C[C@H]1C(=O)N(CCc2ccccc2)C[C@@H]1c1ccccc1)Nc1ccccc1	73*	48	x	x	x	-5	77*	0	48	14
COc1ccccc1-c1cc(C(=O)N/N=C/C=C/c2ccccc2[N+](=O)[O-])c2ccccc2n1	2	29	-27	-18	15	-2	x	x	x	x
COc1cc(/C=c2\s/c(=C(/C#N)C(=O)N3CCCC3)n(-c3ccccc3)c2=O)ccc1O	75*	76*	-7	-1	14	0	33	34*	64*	54*
Cc1c(C(=O)N2CCC(Cc3ccccc3)CC2)sc2ncnc(N3CCC(C)CC3)c12	6	-7	-32	-12	6	0	x	x	x	x
Clc1ccc(-c2nnc(CNC3CC3)o2)cc1	3	-5	-22	-7	11	-1	x	x	x	x
COc1ccc(NC(=O)C2(C)CCN2C2Cc3ccccc3C2)cc1OC (configuration not stated)	-2	-15	x	x	x	-2	x	x	x	x
O=C(Cc1ccccc1[N+](=O)[O-])OCC(=O)c1ccccc1Br	2	8	9	-3	5	-3	x	x	x	x
Cc1ccc(S(=O)(=O)N2CCCc3cc(NC(=O)c4c(F)cccc4F)ccc32)cc1	-1	16	3	-11	10	-8	x	x	x	x
COc1ncnc2c1ncn2CCCNCC(C)c1ccccc1 (configuration not stated)	65*	47	x	x	x	2	81*	0	50*	4
Nc1nc(N)c2cc(CNc3ccc(Cl)c(Cl)c3)ccc2n1	64*	53*	x	x	x	-5	80*	42*	74*	66*
CC1CCCN(C(=S)SCC(=O)c2cc(Br)cc(Br)c2O)C1 (configuration not stated)	74*	-19	-23	1	5	0	82*	8	70*	19
COc1cc2c(c(OC)c1OC)C1(CCCCC1)CC2NC(=O)c1ccncc1 (configuration not stated)	7	-16	x	x	x	-3	x	x	x	x
Cn1c(C(=O)OCC(=O)NCCc2ccccc2)cc2sccc21	98*	48	-21	4	19	-3	10	1	4	1
CN1OC[C@@H]2CN(C(=O)CCc3ccccc3)[C@H](c3cccc(-c4ccc(C#N)cc4)c3)C[C@@H]21	1	15	x	x	x	-4	x	x	x	x
O=[N+]([O-])c1ccc(N/N=C/c2c[nH]c3ccccc23)c(S(=O)(=O)Nc2ccc(Cl)cc2)c1	20	0	2	5	5	-3	x	x	x	x
COc1cc(C)c(Br)cc1S(=O)(=O)NCc1cccs1	6	22	-12	-15	29	-4	x	x	x	x
COc1cccc(-c2oc3c(c2C(=O)OCCN2CCCCC2)C(O)CCC3)c1 (configuration not stated)	0	0	x	x	x	-6	x	x	x	x
CC1(c2ccc3c(c2)OCCO3)NC(=O)N(CC(=O)Nc2ccccc2F)C1=O (configuration not stated)	16	2	x	x	x	-2	x	x	x	x
Oc1ccc(Cl)cc1CNCc1ccc(F)cc1	66*	29	-12	-14	25	-6	65*	30*	22	11
O=C(c1ccc(Cn2cnnn2)cc1)N1CCCC(Nc2ccc(F)c(F)c2)C1 (configuration not stated)	5	-6	-3	-15	-3	0	x	x	x	x
C/C(=C\C=C(C#N)C#N)c1cc(C#N)c(N)o1	99*	37	x	x	x	-2	30	33*	27	25*
CCCCCN(C(=O)CCC(=O)OCC(=O)N1CCCCC1C)c1c(N)n(CCCC)c(=O)[nH]c1=O (configuration not stated)	1	-16	-12	-7	7	-2	x	x	x	x
Cc1c(Cl)ccc2c1NC(=O)[C@]21N[C@@H](Cc2ccccc2)[C@H]2C(=O)N(c3ccc(F)cc3)C(=O)[C@H]21	92*	36	19	5	2	-4	103*	42*	75*	38*
CC(Oc1ccc(Cl)cc1)C(=O)Nc1cccc(S(=O)(=O)N2CCCC2)c1 (configuration not stated)	7	-15	x	x	x	-7	x	x	x	x
CC(=O)NCCNc1nc(NCc2ccccc2)nc2ccsc12	91*	92*	x	x	x	-3	109*	23*	101*	53*

Compound activity: PubChem, The Scripps Research Institute Molecular Screening Center
